To fix the notation:
B1: Osa-1-4 twister ribozyme (parent)
chain: CCGCCUAACACUGCCAAUGCCGGUCCCAAGCCCGGAUAAAAGUGGAGGGGGCGG

In this series the parent is B1. The experiment in a line: self-cleavage, relative activity (ratio to wild type); higher = more cleavage; co-transcriptional. The method, boiled down:
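Values are relative activity: the fraction cleaved, normalised to wild type. A doped DNA template for a 54-nucleotide twister ribozyme from Oryza sativa had 97 % wild-type base and 1 % of each other base at the 48 positions downstream of the cleavage site. The RNA was transcribed in vitro for 2 h at 37 °C so that it could cleave itself co-transcriptionally, then sequenced deeply, with cleavage status scored from the presence or absence of upstream sequence in reads.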
For the variant C15A C9U, the self-cleavage was 0.19. Consider C15A C9G, for which the self-cleavage was 0.14.

On to C15A C9A, for which the self-cleavage was found to be 0.14. Consider C14G U43C, for which the self-cleavage came out at 0.07. As to C14G U43G, the self-cleavage was determined as 0.06. The result for C14G U43A reads 0.09; that for C15G G51U, 0.08. The value for C15G G51C was 0.07; that for C15G G51A was 0.13.

As to C15G C27U, the self-cleavage came out at 0.08. Take C15G C27G: the self-cleavage was 0.1. The result for C15G C27A reads 0.08; that for C15G C20G, 0.08.

On to C15G C20U, for which the self-cleavage worked out at 0.69. Take C15G C20A: the self-cleavage was 0.54.

For the variant C14U C20G, the self-cleavage was found to be 0.05.

In the case of C14U C20A, the self-cleavage stood at 0.51.

With C14U C20U, the self-cleavage was 0.48. The result for C15A G45A reads 0.05. With C15A G45C, the self-cleavage was 0.04. The result for C15A G45U reads 0.04; that for C15G G44U, 0.17. The value for C15G G44A was 0.12; that for C15G G44C was 0.19. The result for C15A C25A reads 0.07. For the variant C15A C25U, the self-cleavage was 0.08. The value for C15A C25G was 0.04; that for C15G G42C was 0.08. The value for C15G G42A was 0.12; that for C15G G42U was 0.05; that for C14U G53A was 0.11.

C14U G53U: the self-cleavage is 0.09. Regarding C14U G53C, the self-cleavage worked out at 0.05. The value for C15G C32U was 0.07; that for C15G C32A was 0.05; that for C15G C32G was 0.12.

With C15G C26G, the self-cleavage was found to be 0.11. C15G C26U: the self-cleavage was 0.11. Turning to C15G C26A, the self-cleavage came to 0.04. The result for C14U C25U reads 0.1; that for C14U C25A, 0.06. The result for C14U C25G reads 0.06. As for C14U U37A, the self-cleavage was 0.5.

As for C14U U37G, the self-cleavage is 0.74. The value for C14U U37C was 0.57. The result for C15G G53A reads 0.13. In the case of C15G G53U, the self-cleavage turned out to be 0.13.

In the case of C15G G53C, the self-cleavage turned out to be 0.05. The value for C15A G47A was 0.06. The result for C15A G47U reads 0.06. The result for C15A G47C reads 0.04; that for C15A C20A, 0.52; that for C15A C20G, 0.06. Take C15A C20U: the self-cleavage stood at 0.65. As to C15G G50A, the self-cleavage was 0.3.

On to C15G G50U, for which the self-cleavage amounted to 0.26. The result for C15G G50C reads 0.14; that for C14U C33A, 0.04. The value for C14U C33U was 0.08; that for C14U C33G was 0.03. The result for C15G C52A reads 0.21; that for C15G C52G, 0.31; that for C15G C52U, 0.48.

As to C15G C21A, the self-cleavage worked out at 0.11.

With C15G C21G, the self-cleavage came out at 0.05. The result for C15G C21U reads 0.42; that for C14U G45C, 0.04.

Take C14U G45A: the self-cleavage was 0.04. With C14U G45U, the self-cleavage stood at 0.06. As to C15A U18C, the self-cleavage came out at 0.58. As to C15A U18A, the self-cleavage came to 0.51. The result for C15A U18G reads 0.49. As to C14U G34U, the self-cleavage turned out to be 0.11. The result for C14U G34C reads 0.08; that for C14U G34A, 0.15; that for C14G G54A, 0.1. The value for C14G G54U was 0.3; that for C14G G54C was 0.06; that for C15A C31A was 0.03. The result for C15A C31G reads 0.05; that for C15A C31U, 0.09. As to C15G G19A, the self-cleavage was 0.95. For the variant C15G G19U, the self-cleavage was found to be 0.7. The value for C15G G19C was 0.74. Turning to C14U G49A, the self-cleavage came to 0.05.

For the variant C14U G49C, the self-cleavage was 0.05. On to C14U G49U, for which the self-cleavage was 0.06. In the case of C14U C31U, the self-cleavage was 0.06. The value for C14U C31G was 0.06. Turning to C14U C31A, the self-cleavage amounted to 0.03.

For the variant C15A C21G, the self-cleavage was determined as 0.07.

In the case of C15A C21U, the self-cleavage was 0.46. The value for C15A C21A was 0.15; that for C15A G30U was 0.03. The value for C15A G30A was 0.02; that for C15A G30C was 0.04; that for C15G G22C was 0.06. The value for C15G G22A was 0.16; that for C15G G22U was 0.09.

As for C14U C32A, the self-cleavage turned out to be 0.04. The result for C14U C32G reads 0.04. With C14U C32U, the self-cleavage was found to be 0.06. The value for C15A G50A was 0.38; that for C15A G50C was 0.14; that for C15A G50U was 0.23.

For C15A G48C, the self-cleavage was 0.04. The value for C15A G48A was 0.05; that for C15A G48U was 0.04; that for C15G U24C was 0.09. With C15G U24A, the self-cleavage is 0.07. The result for C15G U24G reads 0.02; that for C15A G51U, 0.07. With C15A G51C, the self-cleavage was found to be 0.04. The value for C15A G51A was 0.1. The value for C14U C15A was 0.08. For the variant C14U C15U, the self-cleavage was 0.09. Turning to C14U C15G, the self-cleavage stood at 0.07.

Regarding C15G C31G, the self-cleavage worked out at 0.12. In the case of C15G C31A, the self-cleavage turned out to be 0.03. For the variant C15G C31U, the self-cleavage was 0.09. The value for C15A U24G was 0.02; that for C15A U24A was 0.05; that for C15A U24C was 0.08. For C14U G23U, the self-cleavage was determined as 0.03.

Consider C14U G23C, for which the self-cleavage turned out to be 0.04. For the variant C14U G23A, the self-cleavage was 0.06.

Consider C15A G49C, for which the self-cleavage worked out at 0.04. Consider C15A G49A, for which the self-cleavage amounted to 0.05.

Consider C15A G49U, for which the self-cleavage was determined as 0.05. On to C14U U12C, for which the self-cleavage is 0.09. The value for C14U U12A was 0.09. The value for C14U U12G was 0.05. On to C15A C27A, for which the self-cleavage was determined as 0.16. The value for C15A C27G was 0.04; that for C15A C27U was 0.07; that for C14G G50U was 0.1.

For the variant C14G G50A, the self-cleavage is 0.13. The value for C14G G50C was 0.08.

With C15U C21U, the self-cleavage worked out at 0.46.

For C15U C21A, the self-cleavage amounted to 0.09.

Consider C15U C21G, for which the self-cleavage is 0.04.

With C15G G47C, the self-cleavage worked out at 0.06.

C15G G47A: the self-cleavage is 0.08. The value for C15G G47U was 0.09; that for C14U U18C was 0.51. The result for C14U U18G reads 0.53; that for C14U U18A, 0.5. The value for C15A C32U was 0.07; that for C15A C32G was 0.07. As for C15A C32A, the self-cleavage came to 0.08. For the variant C15G, the self-cleavage is 0.54.

Consider C15A, for which the self-cleavage turned out to be 0.61. For the variant C15U, the self-cleavage was 0.53. As to C14U G35A, the self-cleavage came out at 0.43.

As to C14U G35U, the self-cleavage is 0.21. For the variant C14U G35C, the self-cleavage was 0.07. For the variant C14U G50C, the self-cleavage worked out at 0.1.

For C14U G50U, the self-cleavage was 0.18. Turning to C14U G50A, the self-cleavage amounted to 0.35.

For C14U, the self-cleavage stood at 0.63. Take C14U G30A: the self-cleavage came out at 0.79. With C14U G30U, the self-cleavage turned out to be 0.03. The result for C14U G30C reads 0.03; that for C15A G34C, 0.11. In the case of C15A G34U, the self-cleavage worked out at 0.14. As for C15A G34A, the self-cleavage is 0.23.

Consider C14G U37G, for which the self-cleavage is 0.25.
